From PubChem BioAssay AID651869 (Broad Institute, 2012)

Test system: T. cruzi CAI/72 in BESM cells, trypomastigote emergence, microscopy
Assay: intracellular T. cruzi clearance after withdrawal – imaging, CAI/72 strain, BESM host cells, 29-day treatment, set 2, mechanism study for T. cruzi inhibitor project, late-stage follow-up (AID 651869)
Details: stronger effect = higher value
How it was run: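 assay system = bovine embryo skeletal muscle (BESM) cells infected with Trypanosoma cruzi CAI/72 | incubation = 24 h post-infection wash, alternate-day dosing 29 days, 20-day washout | signal = daily light-microscopy scoring of trypomastigote emergence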

| Structure (SMILES) | cidality slope score |
| --- | --- |
| C[C@@H]1CN([C@@H](C)CO)C(=O)c2cccc(NC(=O)c3ccncc3)c2O[C@H]1CN(C)Cc1cccc(Cl)c1 | 75 |
| C[C@H](CO)N1C[C@H](C)[C@H](CN(C)Cc2ccc(Oc3ccccc3)cc2)Oc2c(NC(=O)c3ccncc3)cccc2C1=O | 85 |
| C[C@@H]1CN([C@@H](C)CO)C(=O)c2cccc(NC(=O)c3ccncc3)c2O[C@H]1CN(C)Cc1ccc(Oc2ccccc2)cc1 | 1100 |
| C[C@@H]1CN([C@@H](C)CO)C(=O)c2cccc(NC(=O)c3ccncc3)c2O[C@H]1CN(C)Cc1ccc(Cl)cc1 | 7.6 |
| C[C@@H]1CN([C@H](C)CO)C(=O)c2cccc(NC(=O)c3ccncc3)c2O[C@H]1CN(C)Cc1ccc(Oc2ccccc2)cc1 | 1100 |
| C[C@H]1CN([C@@H](C)CO)C(=O)c2cccc(NC(=O)c3ccncc3)c2O[C@@H]1CN(C)Cc1ccc(Oc2ccccc2)cc1 | 1100 |
| CC(C)N1C[C@@H](C)[C@H](CN(C)Cc2cccc(Oc3ccccc3)c2)Oc2c(NC(=O)c3ccncc3)cccc2C1=O | 1100 |
| O=C(Cn1ccnc1[N+](=O)[O-])NCc1ccccc1 | 12 |
| C[C@@H]1CN([C@H](C)CO)C(=O)c2cccc(NC(=O)c3ccncc3)c2O[C@H]1CN(C)Cc1ccccc1 | 85 |
| C[C@H]1CN([C@@H](C)CO)C(=O)c2cccc(NC(=O)c3ccncc3)c2O[C@H]1CN(C)Cc1ccc(Oc2ccccc2)cc1 | 1100 |
